The values below come from ChEMBL document CHEMBL2375213, “Synthesis and anticancer activity of novel spiro-isoxazoline and spiro-isoxazolidine derivatives of α-santonin” (Eur J Med Chem, 2013).

One assay deals with HEp-2. Kind of assay: Antiproliferative activity against human Hep2 cells after 48 hrs by sulforhodamine B assay. It counts as functional, cell-based. To be noted: HEp-2, 48 h.
Assay [1] concerns PC-3. Kind of assay: Cell cycle arrest in human PC3 cells assessed as accumulation at S phase at 5 uM after 24 hrs by propidium iodide staining-based FACS flow cytometric analysis (reference value: 8.5%). The assay is classed as functional. In outline: (§1)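 PC-3 cells (1×10^6/well) exposed 24 h to test agent at 1, 5 or 10 μM. Cells washed twice in ice-cold PBS, fixed in 70% ethanol for 30 min, then treated with RNase A (0.1 mg/mL, 37 °C, 30 min). Propidium iodide staining 30 min on ice in the dark. DNA content read by flow cytometry with 488 nm excitation and doublet discrimination, 10,000 events.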

In assay [2] the test system is PC-3. Kind of assay: Cell cycle arrest in human PC3 cells assessed as accumulation at G0/G1 phase at 1 uM after 24 hrs by propidium iodide staining-based FACS flow cytometric analysis (reference value: 68.2%). The assay is classed as functional. Put shortly: as §1
The subject of a further assay is THP-1. In words: Antiproliferative activity against human THP1 cells after 48 hrs by sulforhodamine B assay. The assay is classed as functional, cell-based. The settings on record: THP-1, 48 h.
Assay [3] relates to PC-3. Kind of assay: Cell cycle arrest in human PC3 cells assessed as accumulation at subG1 phase after 24 hrs by propidium iodide staining-based FACS flow cytometric analysis. It counts as functional. Put shortly: as §1
In assay [4] the test system is PC-3. In words: Cell cycle arrest in human PC3 cells assessed as accumulation at G0/G1 phase at 5 uM after 24 hrs by propidium iodide staining-based FACS flow cytometric analysis (reference value: 68.2%). It counts as functional. Put shortly: as §1
In assay [5] the test system is PC-3. Kind of assay: Cell cycle arrest in human PC3 cells assessed as accumulation at M phase at 5 uM after 24 hrs by propidium iodide staining-based FACS flow cytometric analysis (reference value: 3%). The assay is classed as functional. Put shortly:
as §1

For assay [6], the system named is PC-3. Kind of assay: Cell cycle arrest in human PC3 cells assessed as accumulation at S phase at 1 uM after 24 hrs by propidium iodide staining-based FACS flow cytometric analysis (reference value: 8.5%). It counts as functional. Put shortly: as §1
The test system of assay [7] is PC-3. Kind of assay: Cell cycle arrest in human PC3 cells assessed as accumulation at M phase at 1 uM after 24 hrs by propidium iodide staining-based FACS flow cytometric analysis (reference value: 3%). The assay is classed as functional. Put shortly: as §1
Assay [8] has as its system PC-3. Kind of assay: Cell cycle arrest in human PC3 cells assessed as accumulation at subG1 phase at 10 uM after 24 hrs by propidium iodide staining-based FACS flow cytometric analysis (reference value: 13.1%). It counts as functional. Put shortly:
as §1

Another assay concerns MCF7. Kind of assay: Antiproliferative activity against human MCF7 cells after 48 hrs by sulforhodamine B assay. The assay is classed as functional, cell-based. To be noted: MCF7, 48 h.
For assay [9], the system named is PC-3. Kind of assay: Cell cycle arrest in human PC3 cells assessed as accumulation at G0/G1 phase at 10 uM after 24 hrs by propidium iodide staining-based FACS flow cytometric analysis (reference value: 68.2%). The assay is classed as functional. In outline: as §1
Assay [10] relates to PC-3. In words: Cell cycle arrest in human PC3 cells assessed as accumulation at S phase at 10 uM after 24 hrs by propidium iodide staining-based FACS flow cytometric analysis (reference value: 8.5%). It counts as functional. Put shortly: as §1
In assay [11] the test system is PC-3. In words: Antiproliferative activity against human PC3 cells after 48 hrs by sulforhodamine B assay. It counts as functional, cell-based. To be noted: PC-3, 48 h.
The test system of assay [12] is PC-3. Kind of assay: Cell cycle arrest in human PC3 cells assessed as accumulation at subG1 phase at 1 uM after 24 hrs by propidium iodide staining-based FACS flow cytometric analysis (reference value: 13.1%). It counts as functional. In outline:
as §1

The test system of another assay is A549. In words: Antiproliferative activity against human A549 cells after 48 hrs by sulforhodamine B assay. To be noted: A549, 48 h. The assay is classed as functional, cell-based.
For another assay, the system named is HCT-116. Kind of assay: Antiproliferative activity against human HCT116 cells after 48 hrs by sulforhodamine B assay. It counts as functional, cell-based. To be noted: HCT-116, 48 h.
Assay [13] concerns PC-3. In words: Cell cycle arrest in human PC3 cells assessed as accumulation at subG1 phase at 5 uM after 24 hrs by propidium iodide staining-based FACS flow cytometric analysis (reference value: 13.1%). It counts as functional. Put shortly:
as §1

Assay [14] relates to PC-3. In words: Cell cycle arrest in human PC3 cells assessed as accumulation at M phase at 10 uM after 24 hrs by propidium iodide staining-based FACS flow cytometric analysis (reference value: 3%). The assay is classed as functional. Put shortly:
as §1

Structures are written as SMILES. pIC50: −log10 of the molar value.

With `CC1=C2[C@H]3OC(=O)C4(C[C@H](c5ccc(Br)cc5)N(c5ccccc5)O4)[C@@H]3CC[C@@]2(C)C=CC1=O` (some centres not stated), the pIC50 in the assay on HEp-2 was 4.00; in the assay with THP-1 it was 6.52; in the assay on MCF7, 6.10; in the assay on PC-3 [11] it was 7.00; with A549, 4.00; in the assay with HCT-116, 4.00. The Activity was 4.4% in the assay on PC-3 [1]; 55.3% with PC-3 [2]; “Dose-dependent effect” in the assay with PC-3 [3]; 55.8% with PC-3 [4]; 0.8% with PC-3 [5]; 4.2% in the assay on PC-3 [6]. Moreover, the Activity in the assay with PC-3 [7] is 1.6%; with PC-3 [8] it was 42.8%; with PC-3 [9], 53.2%; with PC-3 [10], 4.9%; in the assay with PC-3 [12], 33.8%; in the assay with PC-3 [13] it was 34.7%. Also, in the assay on PC-3 [14], the Activity came to 1.3%.

With `CC[C@@]1(O)C(=O)OCc2c1cc1n(c2=O)Cc2cc3ccccc3nc2-1` [CAMPTOTHECIN], the Activity with PC-3 [1] was 4.94%; in the assay with PC-3 [4], 30.17%; in the assay with PC-3 [5], 4.76%; with PC-3 [13], 60.44%.

Regarding `CC1=C2[C@H]3OC(=O)C4(CC(c5c(Cl)cccc5Cl)=NO4)[C@@H]3CC[C@@]2(C)C=CC1=O` (some centres not stated), the negative logarithm of the IC50 (pIC50) in the assay on HEp-2 is 4.82; with THP-1, 4.00; in the assay with MCF7 it was 4.57; in the assay with PC-3 [11] it was 4.00; in the assay on A549, 4.00; in the assay on HCT-116, 5.00.

`CC1=C2[C@H]3OC(=O)C4(C[C@H](c5ccc([N+](=O)[O-])cc5)N(c5ccccc5)O4)[C@@H]3CC[C@@]2(C)C=CC1=O` (some centres not stated): the pIC50 with HEp-2 is 4.85; in the assay with THP-1, 7.00; with MCF7, 6.15; in the assay on PC-3 [11] it was 6.30; in the assay on A549, 4.18; in the assay on HCT-116, 4.00.

Take `CC1=C2[C@H]3OC(=O)C4(C[C@H](c5cccc([N+](=O)[O-])c5)N(c5ccccc5)O4)[C@@H]3CC[C@@]2(C)C=CC1=O` (some centres not stated): the pIC50 in the assay with HEp-2 was 4.00; with THP-1, 4.00; in the assay with MCF7, 4.85; in the assay on PC-3 [11] it was 6.52; in the assay with A549, 4.09; in the assay with HCT-116 it was 4.00.

Regarding `CC1=C2[C@H]3OC(=O)C4(C[C@H](c5ccc(F)c(Br)c5)N(c5ccccc5)O4)[C@@H]3CC[C@@]2(C)C=CC1=O` (some centres not stated), the negative logarithm of the IC50 (pIC50) in the assay on HEp-2 is 5.43; in the assay with THP-1, 5.64; with MCF7, 6.70; in the assay on PC-3 [11], 6.05; in the assay with A549, 4.72; in the assay with HCT-116, 4.00.
